Results taken from ChEMBL document CHEMBL3352149, “Promiscuity and selectivity in covalent enzyme inhibition: a systematic study of electrophilic fragments” (J Med Chem, 2014).

Key:
[1] = molecular target: Genome polyprotein (West Nile virus) (UniProt P06935); assay: Inhibition of West Nile virus NS2B-NS3 protease at 50 uM
Escherichia coli [2] = assay: Inhibition of wild-type Escherichia coli MurF compound preincubated for 10 mins before substrate addition at 25 uM measured after 15 mins by LC-MS method
Summary of the method: (§1)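 E. coli wild-type enzyme (4 nM) was preincubated with 25 μM compound for 10 min at 37 °C. Enzymatically generated nucleotide-sugar substrate (~200 μM) plus ATP (~200 μM), or NADPH 200 μM for MurB, was added for 10 min. Reactions were started with amino-acid cosubstrate (MurC–F) or EP-UNAG (MurB), run 15 min at 37 °C, and quenched with formic acid. Product was measured by negative-ESI LC-MS EIC peak area. MgCl2: MurC 10, MurD/E 2, MurF 5 mM; MurB had 5 mM KCl. All in 50 mM NH4HCO3, 0.07% BSA, 1% DMSO; triplicate.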

HeLa = assay: Cytotoxicity against human HeLa cells assessed as reduction in cell viability after 24 hrs by CellTiter-Blue assay; assay type: cell-based
Summary of the method: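 HeLa cells seeded in triplicate at 5×10^3 cells/well and grown 24 h at 37 °C/5% CO2. Compounds at varying concentrations were added as a 2x stock in phenol-red-free DMEM with FBS, penicillin/streptomycin, sodium pyruvate and L-glutamine, then left 24 h. Medium was replaced with CellTiter-Blue medium for 3 h. A570/A610 was read after background subtraction, as % of untreated controls; EC50 derived.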

Escherichia coli [3] = assay: Inhibition of wild-type Escherichia coli MurC compound preincubated for 10 mins before substrate addition at 25 uM measured after 15 mins by LC-MS method; summary of the method: as §1
[4] = molecular target: Genome polyprotein (dengue virus type 2) (UniProt P12823); assay: Inhibition of Dengue virus serotype 2 NS2B-NS3 protease at 50 uM
Escherichia coli [5] = assay: Inhibition of wild-type Escherichia coli MurE compound preincubated for 10 mins before substrate addition at 25 uM measured after 15 mins by LC-MS method; summary of the method: as §1
Escherichia coli [6] = assay: Inhibition of Escherichia coli MetAP at 25 uM after 20 mins by HPLC analysis
Summary of the method: (§2)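 Endpoint assay. Enzyme (50 nM) was preincubated with 25 μM compound for 20 min at 37 °C in 50 mM Tris pH 7.5, 100 mM NaCl, 100 μM CoCl2, 0.075% BSA. MGMM substrate (400 μM) was then added for 15 min (human MetAP-1) or 20 min (E. coli MetAP). Reactions were stopped with TFA. GMM product was quantified by RP-HPLC, UV 214 nm. Triplicate.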

Escherichia coli [7] = assay: Inhibition of wild-type Escherichia coli MurA compound preincubated for 10 mins before substrate addition at 25 uM measured after 15 mins by LC-MS method
[8] = molecular target: Methionine aminopeptidase 1 (Homo sapiens) (UniProt P53582); assay: Inhibition of human MetAP at 25 uM after 20 mins by HPLC analysis; summary of the method: as §2
Prothrombin (Bos taurus) = Prothrombin (Bos taurus) (UniProt P00735); assay: Inhibition of Bovine thrombin using Boc-Val-Pro-Arg-AMC as substrate compound preincubated at 25 uM for 15 mins by fluorescence assay
Summary of the method: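 Bovine thrombin (final 10 nM) was preincubated 15 min with 25 μM compound in 50 mM Tris-HCl pH 7.5, 150 mM NaCl, 0.05% Tween 20. The reaction was started with Boc-Val-Pro-Arg-AMC (50 μM final). Fluorescence (ex 355/em 460 nm) was monitored continuously for 10 min; activity taken as slope (RFU/s). Triplicate.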

[9] = GSH reactivity of the compound assessed as adducts formation by RP-HPLC analysis
Summary of the method: (§3)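 Fresh aqueous glutathione (10 mM solution) was added to 50 mM Tris-maleate buffer, pH 7.5. The reaction was started with compound from 10 mM DMSO stock (final 250 μM). Mixtures were followed by reversed-phase HPLC on an ODS column with a gradient to 100% B; rate constants are given in l·mol⁻¹·s⁻¹.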

Escherichia coli [10] = assay: Inhibition of wild-type Escherichia coli MurD compound preincubated for 10 mins before substrate addition at 25 uM measured after 15 mins by LC-MS method; summary of the method: as §1
Escherichia coli [11] = assay: Inhibition of wild-type Escherichia coli MurB compound preincubated for 10 mins before substrate addition at 25 uM measured after 15 mins by LC-MS method; summary of the method: as §1
[12] = GSH reactivity of the compound assessed as adducts formation meaured over 3 hrs by RP-HPLC analysis; summary of the method: as §3

Genome polyprotein (West Nile virus), sequence (P06935 whole entry): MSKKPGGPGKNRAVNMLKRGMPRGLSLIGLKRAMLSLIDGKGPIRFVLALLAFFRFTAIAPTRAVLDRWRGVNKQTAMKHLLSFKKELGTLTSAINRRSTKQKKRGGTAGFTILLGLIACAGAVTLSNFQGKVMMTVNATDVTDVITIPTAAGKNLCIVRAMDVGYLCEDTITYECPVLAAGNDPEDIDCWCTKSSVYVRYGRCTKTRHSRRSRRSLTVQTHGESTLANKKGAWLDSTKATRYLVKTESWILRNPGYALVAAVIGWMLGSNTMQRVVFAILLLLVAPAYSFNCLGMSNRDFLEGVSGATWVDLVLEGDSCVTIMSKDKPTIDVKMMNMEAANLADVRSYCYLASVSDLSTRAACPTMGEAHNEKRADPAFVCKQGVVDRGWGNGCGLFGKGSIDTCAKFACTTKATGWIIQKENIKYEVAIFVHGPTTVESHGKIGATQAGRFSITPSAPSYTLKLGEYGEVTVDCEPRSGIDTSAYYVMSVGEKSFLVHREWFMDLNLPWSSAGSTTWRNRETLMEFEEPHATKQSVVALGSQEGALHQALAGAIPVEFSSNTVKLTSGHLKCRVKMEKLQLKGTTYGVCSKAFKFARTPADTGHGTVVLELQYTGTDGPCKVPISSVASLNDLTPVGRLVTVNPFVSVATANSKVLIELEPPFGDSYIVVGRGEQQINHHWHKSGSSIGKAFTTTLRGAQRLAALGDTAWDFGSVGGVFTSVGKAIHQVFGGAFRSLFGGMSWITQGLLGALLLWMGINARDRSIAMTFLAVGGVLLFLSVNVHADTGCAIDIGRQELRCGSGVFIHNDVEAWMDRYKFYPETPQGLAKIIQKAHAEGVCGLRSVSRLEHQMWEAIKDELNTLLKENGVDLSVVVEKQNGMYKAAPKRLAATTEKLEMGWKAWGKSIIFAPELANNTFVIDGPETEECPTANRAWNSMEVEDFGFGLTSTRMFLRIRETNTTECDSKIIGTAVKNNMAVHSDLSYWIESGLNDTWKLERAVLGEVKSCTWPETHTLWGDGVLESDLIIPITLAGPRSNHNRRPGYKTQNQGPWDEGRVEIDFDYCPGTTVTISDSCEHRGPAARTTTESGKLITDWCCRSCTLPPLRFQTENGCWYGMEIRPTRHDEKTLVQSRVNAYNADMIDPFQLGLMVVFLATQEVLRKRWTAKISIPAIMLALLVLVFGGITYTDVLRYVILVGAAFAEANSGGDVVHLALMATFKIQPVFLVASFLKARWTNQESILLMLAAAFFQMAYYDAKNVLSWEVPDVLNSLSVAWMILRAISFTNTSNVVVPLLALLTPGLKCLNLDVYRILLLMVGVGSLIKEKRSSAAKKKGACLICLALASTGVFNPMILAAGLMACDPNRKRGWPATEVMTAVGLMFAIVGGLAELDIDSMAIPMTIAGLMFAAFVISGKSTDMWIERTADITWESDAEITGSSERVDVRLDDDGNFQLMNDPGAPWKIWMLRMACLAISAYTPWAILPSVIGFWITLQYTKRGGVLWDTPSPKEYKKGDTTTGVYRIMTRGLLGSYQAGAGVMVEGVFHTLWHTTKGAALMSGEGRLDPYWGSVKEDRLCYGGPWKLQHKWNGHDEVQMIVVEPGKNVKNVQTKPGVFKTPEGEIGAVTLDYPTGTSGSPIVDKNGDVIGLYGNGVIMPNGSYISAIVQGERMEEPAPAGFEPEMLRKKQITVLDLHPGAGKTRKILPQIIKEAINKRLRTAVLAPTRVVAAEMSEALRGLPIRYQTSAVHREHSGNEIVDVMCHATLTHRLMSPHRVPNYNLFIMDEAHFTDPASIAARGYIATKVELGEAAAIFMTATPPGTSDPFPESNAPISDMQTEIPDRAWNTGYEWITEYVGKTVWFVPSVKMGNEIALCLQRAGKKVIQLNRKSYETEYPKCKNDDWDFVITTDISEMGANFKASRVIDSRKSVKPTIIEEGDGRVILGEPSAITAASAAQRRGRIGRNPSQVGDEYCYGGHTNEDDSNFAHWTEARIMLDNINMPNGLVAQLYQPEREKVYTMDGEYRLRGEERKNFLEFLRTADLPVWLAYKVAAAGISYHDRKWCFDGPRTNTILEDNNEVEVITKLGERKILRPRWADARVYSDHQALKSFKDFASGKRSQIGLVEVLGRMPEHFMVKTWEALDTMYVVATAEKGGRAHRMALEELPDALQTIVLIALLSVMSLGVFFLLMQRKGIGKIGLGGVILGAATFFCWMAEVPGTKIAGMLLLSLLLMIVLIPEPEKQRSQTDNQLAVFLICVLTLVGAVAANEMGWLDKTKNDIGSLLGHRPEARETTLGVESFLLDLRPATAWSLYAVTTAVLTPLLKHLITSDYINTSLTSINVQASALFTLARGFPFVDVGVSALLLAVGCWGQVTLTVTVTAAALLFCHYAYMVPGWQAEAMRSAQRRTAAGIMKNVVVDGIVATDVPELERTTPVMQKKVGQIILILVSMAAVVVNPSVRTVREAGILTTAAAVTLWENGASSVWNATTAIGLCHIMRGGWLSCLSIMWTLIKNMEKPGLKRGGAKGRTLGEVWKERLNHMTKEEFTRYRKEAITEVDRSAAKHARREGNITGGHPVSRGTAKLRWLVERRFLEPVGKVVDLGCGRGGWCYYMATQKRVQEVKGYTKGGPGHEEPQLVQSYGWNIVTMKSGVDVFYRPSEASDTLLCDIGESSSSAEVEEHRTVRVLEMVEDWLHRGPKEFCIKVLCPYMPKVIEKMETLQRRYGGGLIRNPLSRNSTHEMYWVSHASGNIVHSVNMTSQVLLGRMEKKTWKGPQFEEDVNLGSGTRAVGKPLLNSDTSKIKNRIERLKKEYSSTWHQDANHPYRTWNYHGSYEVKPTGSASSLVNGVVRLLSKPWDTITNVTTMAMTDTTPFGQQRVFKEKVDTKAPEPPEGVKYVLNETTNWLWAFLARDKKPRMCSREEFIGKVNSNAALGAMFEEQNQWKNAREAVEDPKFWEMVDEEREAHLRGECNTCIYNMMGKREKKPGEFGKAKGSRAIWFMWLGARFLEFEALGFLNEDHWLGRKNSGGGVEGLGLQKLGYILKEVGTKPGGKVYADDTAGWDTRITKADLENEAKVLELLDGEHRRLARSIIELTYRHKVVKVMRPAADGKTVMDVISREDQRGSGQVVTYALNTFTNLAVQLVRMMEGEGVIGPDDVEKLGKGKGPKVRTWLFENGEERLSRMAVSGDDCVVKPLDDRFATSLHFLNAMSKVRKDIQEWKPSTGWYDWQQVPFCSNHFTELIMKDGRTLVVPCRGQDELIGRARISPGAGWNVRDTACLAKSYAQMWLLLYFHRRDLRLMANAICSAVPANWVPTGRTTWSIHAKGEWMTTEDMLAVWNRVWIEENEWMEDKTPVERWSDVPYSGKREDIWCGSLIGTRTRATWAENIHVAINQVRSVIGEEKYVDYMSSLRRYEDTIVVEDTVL

Row | inhibition [1] | inhibition (Escherichia coli [2]) | inhibition (Escherichia coli [3]) | inhibition [4] | inhibition (Escherichia coli [5]) | inhibition (Escherichia coli [6]) | inhibition (Escherichia coli [7]) | inhibition [8] | inhibition (Prothrombin (Bos taurus)) | inhibition (Escherichia coli [10]) | inhibition (Escherichia coli [11]) | SMILES | EC50 (HeLa) | Activity [9] | Activity [12]
1 | < 15% | < 15% | < 15% | < 15% | < 15% | < 15% | < 15% | < 15% | < 15% | < 15% | < 15% | CCCCNC(=O)CC#N | > 100 µM | < 0.1 L/mol/s | 
2 | < 15% | < 15% | < 15% | < 15% | < 15% | < 15% | < 15% | < 15% | < 15% | < 15% | < 15% | C=CC(=O)NCCc1ccccc1 |  | < 0.1 L/mol/s | < 5%
3 | 18% | < 15% | < 15% | 17% | < 15% | < 15% | < 15% | < 15% | < 15% | < 17% | < 15% | N#CCNC(=O)/C=C/c1ccccc1 | > 100 µM | < 0.1 L/mol/s | 
4 | 23% | < 15% | < 15% | < 15% | < 15% | < 15% | < 15% | < 15% | < 15% | < 15% | 17% | N#CCNC(=O)c1ccccc1 | > 100 µM | < 0.1 L/mol/s | 
5 | 22% | < 15% | < 15% | < 15% | < 15% | < 15% | < 15% | < 15% | < 15% | < 15% | < 15% | N#CCC(=O)NCCc1ccccc1 |  | < 0.1 L/mol/s | 
6 | 18% | < 15% | < 15% | < 15% | < 15% | < 15% | < 15% | < 15% | < 15% | < 15% | < 15% | N#CCC(=O)NCc1ccccc1 |  | < 0.1 L/mol/s | 
7 | < 15% | < 15% | < 15% | < 15% | < 15% | < 15% | < 15% | < 15% | < 15% | < 17% | < 15% | BrC1=NOC(c2ccccc2)C1 (configuration not stated) |  | < 0.1 L/mol/s | 
8 | < 15% | < 15% | < 15% | < 15% | < 15% | < 15% | 16% | 22% | < 15% | < 15% | < 15% | C=CCNc1ccccc1 | > 100 µM | < 0.1 L/mol/s | 
9 | < 15% | < 15% | < 15% | < 15% | < 15% | < 15% | < 15% | < 15% | < 15% | < 15% | < 15% | CC(=O)Nc1ccc([N+](=O)[O-])cc1 |  | < 0.1 L/mol/s | 

Further lines, the compound ahead of its results:

Row | SMILES | inhibition [1] | inhibition (Escherichia coli [2]) | inhibition (Escherichia coli [3]) | inhibition [4] | inhibition (Escherichia coli [5]) | inhibition (Escherichia coli [6]) | inhibition (Escherichia coli [7]) | inhibition [8] | inhibition (Prothrombin (Bos taurus)) | inhibition (Escherichia coli [10]) | inhibition (Escherichia coli [11]) | EC50 (HeLa) | Activity [9] | Activity [12]
10 | CCCCNC(=O)CCl | < 15% | < 15% | < 15% | < 15% | 15% | < 15% | < 15% | < 15% | < 15% | < 15% | < 15% | > 100 µM | < 0.1 L/mol/s | 
11 | COc1ccc(NC(=O)n2ccnc2)cc1 | < 15% | < 15% | < 15% | < 15% | < 15% | < 15% | 17% | < 15% | < 15% | < 15% | < 15% |  | < 0.1 L/mol/s | 
12 | O=C(CCl)NCc1ccccc1 | < 15% | < 15% | < 15% | < 15% | < 15% | < 15% | < 15% | < 15% | < 15% | < 15% | < 15% |  | < 0.1 L/mol/s | 
13 | C=CCNCCCC | < 15% | < 15% | < 15% | < 15% | < 15% | < 15% | < 15% | < 15% | < 15% | < 15% | 19% | > 100 µM | < 0.1 L/mol/s | 
14 | C=CCNc1ccc([N+](=O)[O-])cc1 | < 15% | < 15% | < 15% | < 15% | < 15% | < 15% | < 15% | < 15% | < 15% | < 15% | 20% |  | < 0.1 L/mol/s | 
15 | O=C(CCl)Nc1ccc(F)cc1 | < 15% | < 15% | < 15% | < 15% | < 15% | < 15% | < 15% | < 15% | < 15% | < 15% | < 15% |  | < 0.1 L/mol/s | 
16 | C=CCNCCc1ccccc1 | < 15% | < 15% | < 15% | < 15% | < 15% | < 15% | < 15% | < 15% | < 15% | < 15% | < 15% |  | < 0.1 L/mol/s | 
17 | C=CCNc1ccc(OC)cc1 | < 15% | < 15% | < 15% | < 15% | < 15% | < 15% | < 15% | < 15% | < 15% | < 15% | 20% |  | < 0.1 L/mol/s | 
18 | O=C(CCl)NC1CCCC1 | < 15% | < 15% | < 15% | < 15% | < 15% | < 15% | < 15% | < 15% | < 15% | < 15% | < 15% |  | < 0.1 L/mol/s | 
19 | Cc1ccc(NC(=O)n2ccnc2)cc1 | < 15% | < 15% | < 15% | < 15% | < 15% | < 15% | < 15% | < 15% | < 15% | < 15% | < 15% |  | < 0.1 L/mol/s | 
20 | Cc1ccc(NC(=O)CCl)cc1 | < 15% | < 15% | < 15% | < 15% | < 15% | < 15% | < 15% | < 15% | < 15% | < 15% | < 15% |  | < 0.1 L/mol/s | 
